# Assay results from PMC4962910 (Nature cell biology, 2014).
# Non-standard residues stand in square brackets, D forms with d. Residues, ends and D or L forms follow the SMILES beside them. No end group written: not given here. pT = C[C@@H](OP(=O)(O)O)[C@H](N)C(=O)O; pS = N[C@@H](COP(=O)(O)O)C(=O)O
# T1: NBS1 (Homo sapiens, UniProt O60934)
# T1 sequence (O60934 1-382 limits assumed): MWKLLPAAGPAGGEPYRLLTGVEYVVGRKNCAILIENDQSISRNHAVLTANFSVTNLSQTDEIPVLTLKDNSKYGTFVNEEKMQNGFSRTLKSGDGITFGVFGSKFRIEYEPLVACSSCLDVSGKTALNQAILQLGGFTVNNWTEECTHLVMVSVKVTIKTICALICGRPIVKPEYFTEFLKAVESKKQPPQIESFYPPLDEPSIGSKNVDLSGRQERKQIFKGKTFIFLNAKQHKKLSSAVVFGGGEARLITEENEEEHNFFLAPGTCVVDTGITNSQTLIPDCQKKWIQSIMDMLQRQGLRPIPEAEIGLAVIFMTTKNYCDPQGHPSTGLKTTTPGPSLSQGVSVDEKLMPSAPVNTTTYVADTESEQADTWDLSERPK
# Tests used:
# [1] = test system: NBS1-GFP positive nucleoli; assay type: cell-based; settings: PARP inhibition (Supplementary Fig. 6c)
# How it was run: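 U2OS cells stably expressing NBS1-GFP (U2OS-NBS1-GFP2) were grown in DME with 10 % fetal bovine serum, penicillin and streptomycin. Medium was supplemented with the PARP inhibitor veliparib (ABT888) for 1 h. Each cell was scored manually as positive or negative by visual presence of GFP signal within nucleoli.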
# NBS1 = molecular target: T1, NBS1; assay: Isothermal titration calorimetry; assay type: binding
# [2] = molecular target: NBS1 N-terminal FHA-BRCT region (sample of the ITC) (human); assay: ITC
molecule,measurement,setting,value
"C[C@]1(c2nc3c(C(N)=O)cccc3[nH]2)CCCN1 [PARP inhibition, Veliparib]",number of cells with NBS1-GFP positive nucleoli,[1],small but reproducible decrease
CC(C)[C@H](NC(=O)[C@H](CC(=O)O)NC(=O)[C@@H](NC(=O)[C@H](CCC(=O)O)NC(=O)[C@H](CC(=O)O)NC(=O)[C@H](COP(=O)(O)O)NC(=O)[C@H](CO)NC(=O)[C@H](CO)NC(=O)[C@@H](N)CO)[C@@H](C)OP(=O)(O)O)C(=O)N[C@@H](CCC(=O)O)C(=O)O [SDET] (H-SSS[pS]DE[pT]DVE-OH),Kd,NBS1,~1000 nM
SSS[pS]DE[pT]DVE [Treacle SDET phosphopeptide (SSSpSDEpTDVE)],Kd,[2],1000 nM
